Test results from ChEMBL document CHEMBL4411315, “Discovery of Novel Dual Histone Deacetylase and Mammalian Target of Rapamycin Target Inhibitors as a Promising Strategy for Cancer Therapy” (J Med Chem, 2019).

Key:
[1] = target: Histone deacetylase 11 (Homo sapiens, UniProt Q96DB2); assay: Inhibition of recombinant full length N-terminal GST-tagged human HDAC11 expressed in baculovirus expression system using Ac-peptide-AMC as substrate preincubated for 15 mins followed by substrate addition and measured after 1 hr by fluorescence assay
[2] = test system: MM1.S; assay: Cell cycle arrest in human MM1S cells assessed as accumulation at G0/G1 phase at 1.25 nM after 24 hrs by propidium iodide/RNase staining-based FACS analysis (reference value: 49.22%); type: functional
[3] = test system: MV4-11; assay: Induction of apoptosis in human MV4-11 cells assessed as viable cells at 20 nM after 48 hrs by Annexin V-FITC/propidium iodide staining-based flow cytometric analysis (reference value: 84.1%); type: functional; conditions: MV4-11, 48 h, read-out: Activity
[4] = test system: MM1.S; assay: Induction of apoptosis in human MM1S cells assessed as early apoptotic cells at 10 nM after 48 hrs by Annexin V-FITC/propidium iodide staining-based flow cytometric analysis (reference value: 0.38%); type: functional
[5] = test system: MM1.S; assay: Induction of apoptosis in human MM1S cells assessed as viable cells at 10 nM after 48 hrs by Annexin V-FITC/propidium iodide staining-based flow cytometric analysis (reference value: 98.9%); type: functional; conditions: read-out: Activity
[6] = test system: MM1.S; assay: Induction of apoptosis in human MM1S cells assessed as viable cells at 20 nM after 48 hrs by Annexin V-FITC/propidium iodide staining-based flow cytometric analysis (reference value: 98.9%); type: functional; conditions: read-out: Activity
[7] = test system: MM1.S; assay: Induction of apoptosis in human MM1S cells assessed as early apoptotic cells at 40 nM after 48 hrs by Annexin V-FITC/propidium iodide staining-based flow cytometric analysis (reference value: 0.38%); type: functional
[8] = test system: MM1.S; assay: Induction of apoptosis in human MM1S cells assessed as necrotic cells at 40 nM after 48 hrs by Annexin V-FITC/propidium iodide staining-based flow cytometric analysis (reference value: 0.32%); type: functional
[9] = test system: MM1.S; assay: Induction of apoptosis in human MM1S cells assessed as viable cells at 80 nM after 48 hrs by Annexin V-FITC/propidium iodide staining-based flow cytometric analysis (reference value: 98.9%); type: functional; conditions: read-out: Activity
[10] = test system: MM1.S; assay: Induction of apoptosis in human MM1S cells assessed as early apoptotic cells at 160 nM after 48 hrs by Annexin V-FITC/propidium iodide staining-based flow cytometric analysis (reference value: 0.38%); type: functional
[11] = Toxicity against NOD/SCID mouse xenografted with human MM1S cells assessed as effect on body weight at 10 mg/kg, iv administered every 2 days for 5 days; type: organism-based; conditions: in vivo
In short: (§1)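 Female NOD/SCID mice, 5-6 weeks old, received 10^7 MM1S cells in 100 μL serum-free RPMI 1640 s.c. into the right flank. At 100-200 mm3 tumours they were randomised, 6 mice per group. Tumours were measured by caliper every 2 days. At the end, tumours were excised and weighed. Survivors are reported per group.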

[12] = Toxicity against NOD/SCID mouse xenografted with human MM1S cells assessed as effect on body weight at 20 mg/kg, iv administered every 2 days for 5 days; type: organism-based; conditions: in vivo; in short: as §1

Histone deacetylase 11, sequence (Q96DB2 whole entry): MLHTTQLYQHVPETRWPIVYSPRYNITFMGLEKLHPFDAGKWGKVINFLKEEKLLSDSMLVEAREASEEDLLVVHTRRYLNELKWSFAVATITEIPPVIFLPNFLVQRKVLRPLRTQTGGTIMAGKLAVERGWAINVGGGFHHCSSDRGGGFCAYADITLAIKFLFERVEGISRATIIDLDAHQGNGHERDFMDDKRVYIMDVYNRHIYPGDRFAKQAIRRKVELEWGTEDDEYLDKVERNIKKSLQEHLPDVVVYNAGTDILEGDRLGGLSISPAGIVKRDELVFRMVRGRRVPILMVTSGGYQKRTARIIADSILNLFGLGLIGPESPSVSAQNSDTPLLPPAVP

SMILES: C[C@@H]1CN(C(=O)Nc2ccc(-c3nc(N4CCOCC4)c4cnn(CCCCCCC(=O)NO)c4n3)cc2)CCO1
- IC50 [1]: > 1000 nM
- Activity [2]: 53.85%
- viability at 0.02 µM [3]: 20.6%
- Activity [4]: 3.09%
- viability at 0.01 µM [5]: 95.1%
- viability at 0.02 µM [6]: 92.6%
- Activity [7]: 4.81%
- Activity [8]: 2.08%
- viability at 0.08 µM [9]: 49.7%
- Activity [10]: 19.6%
- Activity [11]: Non-Toxic
- Activity [12]: Non-Toxic
